# According to ChEMBL document CHEMBL4138162, “Design and synthesis of small molecule agonists of EphA2 receptor” (Eur J Med Chem, 2018):
# Active and inactive are the calls of the source. The calls are words filed in the database; no cut-off is given here.
# Target: Ephrin type-A receptor 2 (Homo sapiens) (UniProt P29317)
# Assay: Agonist activity against EphA2 (unknown origin) overexpressed in MDA-MB-231-A2 cells assessed as increase in phosphorylated EphA2 levels at 2 to 50 uM after 30 mins by immunoprecipitation and immunoblot assay relative to 50 uM doxazosin
# Format: cell-based
# Procedure, shortened: (§1)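 MDA-MB-231 cells stably overexpressing EphA2 (kept in 1 µg/ml puromycin) were plated at 100,000 cells/well, grown 24 h, then treated 30 min with compound (2, 10, 50 µM; DMSO stock at 200× final, 0.5% DMSO vehicle). Lysates in modified RIPA were immunoprecipitated with ephrin-A1-Fc on Protein G beads. Blots were probed for pEphA/B and EphA2, and pEphA2/total EphA2 was quantified by band densitometry.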
# Ephrin type-A receptor 2 (Homo sapiens), sequence (P29317 whole entry): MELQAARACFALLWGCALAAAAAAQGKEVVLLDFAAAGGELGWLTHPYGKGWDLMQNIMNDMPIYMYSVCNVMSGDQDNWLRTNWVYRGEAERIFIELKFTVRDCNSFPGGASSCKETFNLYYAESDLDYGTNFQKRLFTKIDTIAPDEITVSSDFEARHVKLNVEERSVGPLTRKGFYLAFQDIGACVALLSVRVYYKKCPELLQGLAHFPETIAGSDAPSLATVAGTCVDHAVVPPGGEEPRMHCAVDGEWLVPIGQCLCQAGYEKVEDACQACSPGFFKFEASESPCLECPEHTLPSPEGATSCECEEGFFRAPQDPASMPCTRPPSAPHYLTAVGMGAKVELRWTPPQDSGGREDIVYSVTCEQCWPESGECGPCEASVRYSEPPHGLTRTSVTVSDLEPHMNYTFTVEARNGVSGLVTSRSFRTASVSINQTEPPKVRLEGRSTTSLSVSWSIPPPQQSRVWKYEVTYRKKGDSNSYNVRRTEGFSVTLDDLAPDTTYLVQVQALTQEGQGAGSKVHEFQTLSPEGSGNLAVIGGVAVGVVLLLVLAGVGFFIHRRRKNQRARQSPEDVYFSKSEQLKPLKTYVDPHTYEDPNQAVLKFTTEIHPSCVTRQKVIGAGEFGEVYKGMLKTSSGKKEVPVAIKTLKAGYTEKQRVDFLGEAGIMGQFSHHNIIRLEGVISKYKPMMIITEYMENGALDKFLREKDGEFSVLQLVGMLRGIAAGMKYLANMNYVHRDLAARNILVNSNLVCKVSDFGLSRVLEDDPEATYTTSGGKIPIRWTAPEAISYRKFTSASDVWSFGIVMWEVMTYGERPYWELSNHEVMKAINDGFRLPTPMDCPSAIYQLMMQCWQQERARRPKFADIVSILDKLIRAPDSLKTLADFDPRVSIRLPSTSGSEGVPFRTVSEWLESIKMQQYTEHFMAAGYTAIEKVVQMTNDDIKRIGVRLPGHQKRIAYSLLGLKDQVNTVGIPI
row,SMILES,Activity
1,COc1cc2nc(N3CCN(C(=O)Cc4ccc(OCc5ccccc5)cc4)CC3)nc(NC(C)=O)c2cc1OC,inactive
2,COc1cc2nc(N3CCN(C(=O)Cc4ccc(OCc5ccccc5)cc4)CC3)nc(N3CCCC3)c2cc1OC,inactive
3,COc1cc2nc(N3CCN(C(=O)CCCCC(=O)N4CCN(c5nc(N)c6cc(OC)c(OC)cc6n5)CC4)CC3)nc(N)c2cc1OC,inactive
4,COc1cc2nc(N3CCN(C(C)=O)CC3)nc(N)c2cc1OC,inactive
5,CCC(=O)N1CCN(c2nc(N)c3cc(OC)c(OC)cc3n2)CC1,inactive
6,COc1cc2nc(N3CCN(C(=O)Cc4ccc(OCc5ccccc5)cc4)CC3)nc(N3CCCCC3)c2cc1OC,inactive
7,CCCCCC(=O)N1CCN(c2nc(N)c3cc(OC)c(OC)cc3n2)CC1,inactive
8,COc1cc2nc(N3CCN(C(=O)C4CCCCC4)CC3)nc(N)c2cc1OC,inactive
9,CCOc1cc2nc(N3CCN(C(=O)Cc4ccc(OCc5ccccc5)cc4)CC3)nc(N)c2cc1OCC,inactive
10,CCCC(=O)N1CCN(c2nc(N)c3cc(OC)c(OC)cc3n2)CC1,inactive
11,COc1cc2nc(N3CCN(C(=O)C4COc5ccccc5O4)CC3)nc(NC(C)=O)c2cc1OC (centres undefined),inactive
12,COc1cc2nc(N3CCN(C(=O)c4ccno4)CC3)nc(N)c2cc1OC,inactive
13,COc1ccc(C(=O)N2CCN(C(=O)c3ccc(OC)cc3)CC2)cc1,inactive
14,CSc1ccc(C(=O)N2CCN(C(=O)c3ccc(SC)cc3)CC2)cc1,inactive
15,COc1cc2nc(N3CCN(C(=O)CCCCCCCCCCC(=O)N4CCN(c5nc(N)c6cc(OC)c(OC)cc6n5)CC4)CC3)nc(N)c2cc1OC,Active

# Results, then the compound that gave them:
row,Activity,SMILES
1,Active,COc1cc2nc(N3CCN(C(=O)c4ccc(I)cc4)CC3)nc(N)c2cc1OC
2,inactive,COc1cc2nc(N3CCN(C(=O)c4ccco4)CC3)nc(N)c2cc1OC
3,inactive,COc1cc2nc(N3CCN(C(=O)c4ccccn4)CC3)nc(N)c2cc1OC
4,Active,COc1cc2nc(N3CCN(C(=O)c4ccc5ccccc5c4)CC3)nc(N)c2cc1OC
5,Active,CCc1ccc(C(=O)N2CCN(c3nc(N)c4cc(OC)c(OC)cc4n3)CC2)cc1
6,Active,COc1cc2nc(N3CCN(C(=O)Cc4ccccc4)CC3)nc(N)c2cc1OC
7,inactive,COc1cc2nc(N3CCN(C(=O)c4cccs4)CC3)nc(N)c2cc1OC
8,Active,COc1cc2nc(N3CCN(C(=O)c4ccc(Br)cc4)CC3)nc(N)c2cc1OC
9,Active,COc1ccc(CC(=O)N2CCN(c3nc(N)c4cc(OC)c(OC)cc4n3)CC2)cc1
10,inactive,COc1ccc(C(=O)N2CCN(c3nc(N)c4cc(OC)c(OC)cc4n3)CC2)cc1
11,Active,COc1cc2nc(N3CCN(C(=O)Cc4ccc(OCc5ccccc5)cc4)CC3)nc(N)c2cc1OC
12,Active,COc1cc2nc(N3CCN(C(=O)Cc4ccc5ccccc5c4)CC3)nc(N)c2cc1OC
13,Active,COc1cc2nc(N3CCN(C(=O)c4ccc5c(c4)OCO5)CC3)nc(N)c2cc1OC
14,Active,COc1cc2nc(N3CCN(C(=O)C(C)c4ccccc4)CC3)nc(N)c2cc1OC (centres undefined)
15,inactive,COc1cc2nc(N3CCN(C(=O)c4ccc(Cl)c([N+](=O)[O-])c4)CC3)nc(N)c2cc1OC
16,inactive,COc1cc2nc(N3CCN(C(=O)c4ccncc4)CC3)nc(N)c2cc1OC
17,Active,COc1cc2nc(N3CCN(C(=O)c4ccc(-c5ccccc5)cc4)CC3)nc(N)c2cc1OC
18,Active,COc1cccc(CC(=O)N2CCN(c3nc(N)c4cc(OC)c(OC)cc4n3)CC2)c1

# Target: Ephrin type-A receptor 2 (Homo sapiens) (UniProt P29317)
# Assay: Agonist activity against EphA2 (unknown origin) overexpressed in MDA-MB-231-A2 cells assessed as increase in phosphorylated EphA2 levels at 50 uM after 30 mins by immunoprecipitation and immunoblot assay
# Format: cell-based
# Procedure, shortened: as §1
row,Activity,SMILES
1,Active,COc1cc2nc(N3CCN(C(=O)CCCCCCCCCCC(=O)N4CCN(c5nc(N)c6cc(OC)c(OC)cc6n5)CC4)CC3)nc(N)c2cc1OC

# Target: Ephrin type-A receptor 2 (Homo sapiens) (UniProt P29317)
# Assay: Binding affinity to EphA2 in human MDA-MB-231 cells assessed as induction of EphA2 receptor internalization at 0.4 uM after 1 hr by immunofluorescence microscopy
# Format: cell-based
# Procedure, shortened: (§2)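 MDA-MB-231 cells on fibronectin-coated coverslips, 24–48 h after seeding, treated 1 h with compound (0.4–50 µM) in 0.5% DMSO. Cells were then PFA-fixed on ice, permeabilized with NP-40 and immunostained with anti-EphA2 (D7) plus Alexa Fluor 488 secondary, with DAPI counterstain. Surface versus intracellular EphA2 was judged by fluorescence microscopy. Three independent repeats.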
row,Activity,SMILES
1,Active,COc1cc2nc(N3CCN(C(=O)CCCCCCCCCCC(=O)N4CCN(c5nc(N)c6cc(OC)c(OC)cc6n5)CC4)CC3)nc(N)c2cc1OC

# Target: Ephrin type-A receptor 2 (Homo sapiens) (UniProt P29317)
# Assay: Binding affinity to EphA2 in human MDA-MB-231 cells assessed as induction of EphA2 receptor internalization at 50 uM after 1 hr by immunofluorescence microscopy
# Format: cell-based
# Procedure, shortened: as §2
row,Activity,SMILES
1,Active,COc1cc2nc(N3CCN(C(=O)C4COc5ccccc5O4)CC3)nc(N)c2cc1OC (centres undefined)

# Test system: MDA-MB-231
# Assay: Anticlonogenic activity against human MDA-MB-231 cells up to 10 uM after 14 days by crystal violet staining-based assay
# Format: functional, cell-based
# Procedure, shortened: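 Parental MDA-MB-231 cells, 1000/well, cultured 24 h, then exposed to 0, 0.08, 0.4, 2 or 10 µM compound in 0.5% DMSO for 14 days. Colonies were fixed in 4% paraformaldehyde, rinsed in 20% methanol and stained with 0.5% crystal violet. Three independent experiments.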
row,SMILES,Activity
1,CCCCCC(=O)N1CCN(c2nc(N)c3cc(OC)c(OC)cc3n2)CC1,Active
2,COc1cc2nc(N3CCN(C(=O)Cc4ccc(OCc5ccccc5)cc4)CC3)nc(N)c2cc1OC,Active
3,COc1cc2nc(N3CCN(C(=O)CCCCCCCCCCC(=O)N4CCN(c5nc(N)c6cc(OC)c(OC)cc6n5)CC4)CC3)nc(N)c2cc1OC,Active
